ChEMBL document CHEMBL3576792, “Enhancement of antibiotic activity against multidrug-resistant bacteria by the efflux pump inhibitor 3,4-dibromopyrrole-2,5-dione isolated from a Pseudoalteromonas sp” (J Nat Prod, 2015)
Converted amounts (≈) assume the structure as drawn. The source made the active and inactive calls. The calls are words filed in the database; no cut-off is given here. Residues, ends and D or L forms follow the SMILES beside them. *: point of attachment. βNA = c1ccc2cc(N*)ccc2c1

Tests used:
[1] = system: Escherichia coli; experiment: Antibacterial activity against Escherichia coli transformed with plasmid carrying MG1655 deltaBC/pXYM by p-iodonitrotetrazolium chloride colorimetric assay; assay type: functional
Method in brief: (§1)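 Two-fold broth microdilution in Mueller-Hinton broth, read by p-iodonitrotetrazolium chloride colorimetric assay. MIC is the lowest concentration giving no visible growth. MG1655 ΔacrB ΔtolC strains carrying pABM or pXYM were always cultured with 100 μg/mL ampicillin and 1 mM IPTG. Medium, inoculum and 1% DMSO (final) served as negative control.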

[2] = system: Escherichia coli; experiment: Antibacterial activity against Escherichia coli AG102 overexpressing AcrAB-TolC by p-iodonitrotetrazolium chloride colorimetric assay; assay type: functional; method in brief: as §1
[3] = system: Escherichia coli; experiment: Antibacterial activity against Escherichia coli transformed with plasmid carrying MG1655 deltaBC/pABM by p-iodonitrotetrazolium chloride colorimetric assay; assay type: functional; method in brief: as §1
[4] = system: Escherichia coli; experiment: Inhibition of AcrAB-TolC pump in Escherichia coli AG100 assessed as increase in intracellular H33342 fluorescence at 15.6 ug/ml after 60 mins by efflux inhibition assay; assay type: cell-based
Method in brief: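 AG100 (wild-type K-12) or AG100A (ΔacrAB) cells were grown in Luria broth at 37 °C and 200 rpm to OD600 1.0, PBS-washed and diluted to OD600 0.3. Cells took up 2.5 μM Hoechst 33342 with 22 mM glucose at 37 °C for about 30 min, then compound (0.06–64 μg/mL) or PAβN (15.6 μg/mL) was added. Fluorescence (Ex 350/Em 460 nm) was followed for 60 min and corrected for background. The last four time points were compared to dye-only control by ANOVA with Dunnett's test, run in duplicate.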

What does the source list for `CC[C@H]1OC(=O)[C@H](C)[C@@H](O[C@H]2C[C@@](C)(OC)[C@@H](O)[C@H](C)O2)[C@H](C)[C@@H](O[C@@H]2O[C@H](C)C[C@H](N(C)C)[C@H]2O)[C@](C)(O)C[C@@H](C)C(=O)[C@H](C)[C@@H](O)[C@]1(C)O` [ERYTHROMYCIN]?
MIC [1]: 32 µg/mL (≈ 43.6 µM); MIC [2]: 128 µg/mL (≈ 174 µM); MIC [3]: 32 µg/mL (≈ 43.6 µM)

How did the MIC [1] turn out when `NC[C@H]1O[C@H](O[C@H]2[C@H](O)[C@@H](O[C@H]3O[C@H](CO)[C@@H](O)[C@H](N)[C@H]3O)[C@H](N)C[C@@H]2N)[C@H](O)[C@@H](O)[C@@H]1O` [KANAMYCIN] was run?
Its MIC is 0.25 µg/mL (≈ 0.516 µM).

And the MIC [2]?
Its MIC is 16 µg/mL (≈ 33 µM).

And the MIC [3]?
The MIC was 2 µg/mL (≈ 4.13 µM).

With `N=C(N)NCCC[C@H](NC(=O)[C@@H](N)Cc1ccccc1)C(=O)Nc1ccc2ccccc2c1` (H-Phe-Arg-βNA) as the compound, how does the inhibition [4] read?
Its inhibition is “Active”.

With `CCN1CCN(C(=O)N[C@@H](C(=O)N[C@@H]2C(=O)N3[C@@H]2SC(C)(C)[C@@H]3C(=O)O)c2ccccc2)C(=O)C1=O` [PIPERACILLIN] as the compound, how does the MIC [1] read?
Its MIC is 512 µg/mL (≈ 989 µM).

And the MIC [2]?
Its MIC is 4 µg/mL (≈ 7.73 µM).

And the MIC [3]?
Its MIC is greater than 512 µg/mL.

What does the source list for `CN(C)[C@@H]1C(O)=C(C(N)=O)C(=O)[C@@]2(O)C(O)=C3C(=O)c4c(O)cccc4[C@@](C)(O)[C@H]3C[C@@H]12` [TETRACYCLINE]?
MIC [1]: 0.25 µg/mL (≈ 0.563 µM); MIC [2]: 8 µg/mL (≈ 18 µM); MIC [3]: 2 µg/mL (≈ 4.5 µM)

For `O=C(O)c1cn(C2CC2)c2cc(N3CCNCC3)c(F)cc2c1=O` [CIPROFLOXACIN], which MIC [2] is on record?
The MIC was 0.13 µg/mL (≈ 0.392 µM).

For `Cc1onc(-c2ccccc2)c1C(=O)N[C@@H]1C(=O)N2[C@@H]1SC(C)(C)[C@@H]2C(=O)O` [OXACILLIN], which MIC [1] is on record?
The MIC was greater than 1300 µg/mL.

What about the MIC [2] of the same compound?
The MIC was greater than 650 µg/mL.

And the MIC [3]?
The MIC was greater than 1300 µg/mL.

How did the MIC [1] turn out when `O=C(N[C@H](CO)[C@H](O)c1ccc([N+](=O)[O-])cc1)C(Cl)Cl` [CHLORAMPHENICOL] was run?
Its MIC is 0.75 µg/mL (≈ 2.32 µM).

What about the MIC [2] of the same compound?
Its MIC is 24 µg/mL (≈ 74.3 µM).

And the MIC [3]?
The MIC was 24 µg/mL (≈ 74.3 µM).

Which MIC [1] does the source give for `C[C@H]1COc2c(N3CCN(C)CC3)c(F)cc3c(=O)c(C(=O)O)cn1c23.C[C@H]1COc2c(N3CCN(C)CC3)c(F)cc3c(=O)c(C(=O)O)cn1c23.O` [LEVOFLOXACIN] here?
The MIC was 0.13 µg/mL.

What about the MIC [2] of the same compound?
The MIC was 0.13 µg/mL.

What about the MIC [3] of the same compound?
The MIC was 0.13 µg/mL.
